Screening results (PubChem BioAssay)
DAGLB inh = diacylglycerol lipase beta (human) inhibition. Q8NCG7. HEK293T DAGLB membrane lysate, EnzChek fluorogenic substrate. inhibition, % at 5.17 µM. 340,000 tested, 0.059% active. AID 504411; in the data active = inhibition above about 34%;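 also: 0% = enzyme with vehicle and 100% = wells lacking enzyme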
Target sequence (Q8NCG7 whole entry, looked up): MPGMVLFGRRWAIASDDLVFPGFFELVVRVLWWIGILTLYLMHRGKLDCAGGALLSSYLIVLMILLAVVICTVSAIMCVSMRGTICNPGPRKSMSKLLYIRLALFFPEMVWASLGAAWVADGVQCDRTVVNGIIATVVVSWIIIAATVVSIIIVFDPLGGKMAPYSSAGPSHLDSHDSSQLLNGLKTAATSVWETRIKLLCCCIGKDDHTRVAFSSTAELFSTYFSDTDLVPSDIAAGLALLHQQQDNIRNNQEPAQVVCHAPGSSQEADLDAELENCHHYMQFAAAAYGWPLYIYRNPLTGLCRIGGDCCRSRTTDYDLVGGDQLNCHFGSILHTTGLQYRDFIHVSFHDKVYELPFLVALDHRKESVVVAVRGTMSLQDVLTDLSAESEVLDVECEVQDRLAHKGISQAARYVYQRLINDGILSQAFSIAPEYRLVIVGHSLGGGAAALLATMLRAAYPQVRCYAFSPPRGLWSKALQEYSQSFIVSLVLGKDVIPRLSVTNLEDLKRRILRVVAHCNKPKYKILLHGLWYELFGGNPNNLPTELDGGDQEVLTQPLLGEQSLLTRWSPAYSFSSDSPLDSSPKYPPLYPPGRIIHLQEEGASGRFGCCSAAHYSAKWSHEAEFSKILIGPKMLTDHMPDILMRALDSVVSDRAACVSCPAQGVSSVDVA
MT1-MMP act inh = blocks activation of human MT1-MMP. P50281. HT1080 RFP-PRO-GFP cells, GFP/RFP ratio fluorescence, overnight; percent of plate control window, DMSO zero. GFP/RFP ratio change, % at 20 µM. 360,000 tested, 0.061% active;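 active = GFP/RFP ratio change of at least 30% with cell ATP level not reduced by more than half and red fluorescence within 50% of control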
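Assay system: HT1080 RFP-PRO-GFP cells. Benchmarks: DMSO vehicle wells and RFP-L50D-GFP reporter cell wells. Times: overnight cell settling, then overnight compound exposure, 37 °C, 5% CO2. Compound: 20 µM single dose, 1% DMSO. Read-out basis: GFP/RFP fluorescence ratio.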
NR2E3 ag-1 = agonists of human NR2E3 nuclear receptor; CHO-S Gal4-NCOR/VP16-NR2E3 two-hybrid, luciferase; inhibition of corepressor binding, % at 3.98 µM; 360,000 tested, 0.35% active; Q9Y5X4; AID 602229;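 active = inhibition above the mean of all tested compounds plus 3 SD, cut at about 70% in these data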;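 also: 0% = DMSO with NR2E3 transfected cells and 100% = cells lacking NR2E3 construct; higher means lower luciferase signal from less NR2E3 corepressor binding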
HCV core dimer = HCV core protein dimerization inhibition | TR-FRET GST/Flag-core106 dimerization, 1536-well | 300,000 tested, 0.33% active | AID 1899 | inhibition, % at 5 µM;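 active = inhibition above the mean of all tested compounds plus 3 SD, set per screening campaign, cut at about 45% in these data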
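Assay system: tagged HCV core106 pair (GST and Flag); medium: KF-containing HEPES buffer, pH 7.45, DTT, CHAPS, BSA; also added: Eu donor and XL665 acceptor anti-tag antibodies; dosing: 5 µM single dose; timing: compound-protein-antibody incubation 4 h at 22.5 °C; signal: TR-FRET 671 and 617 nm emission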
NR2E3 ag-2 = activates human photoreceptor nuclear receptor NR2E3; Q9Y5X4; AID 2300; inhibition of corepressor binding, % at 4.78 µM; GST-NR2E3/biotin-RetCOR TR-FRET, 1536-well; 320,000 tested, 0.12% active;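 active = percent inhibition above the cutoff of mean plus 3 SD of all tested compounds, set per screening campaign, cut at about 20% in these data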;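 also: 0% = DMSO wells and 100% = biotin wells as full block of FRET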
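System: GST-tagged NR2E3 plus biotinylated RetCOR corepressor; Buffer or medium: pH 7.5 Tris-based buffer; Probe or stimulus: RetCOR corepressor, biotinylated, 7 nM; Doses: compound at 4.8 µM, single dose; Schedule: 5 h incubation at 4 °C; Technique: time-resolved FRET; Evaluation: percent inhibition of TR-FRET ratio; Replication: one well per compound, singlicate testing.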
Vif imaging = inhibitors of HIV Vif; HEK293T cells, Vif self-association by quenched fluorescence, imaging, 24 h; inhibition, % at 7.49 µM; 340,000 tested, 0.35% active; AID 602346; in the data active = inhibition above about 50%, passing the limit was not always enough
NR2E3 ag confirm = confirmation of human NR2E3 agonists; shares compounds with NR2E3 ag-1; CHO-S mammalian two-hybrid NR2E3-NCOR, luciferase luminescence; 2,300 tested, 51% active; inhibition, % at 3.98 µM;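 active = average inhibition above a cutoff equal to the mean inhibition of all tested compounds plus one SD, cut at about 70% in these data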;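 also: 0% = DMSO in NR2E3 cells and 100% = DMSO in cells lacking NR2E3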
GAL4-VP16 luc = counter-screen for NR2E3 agonists: GAL4-VP16 reporter inhibitors | shares compounds with NR2E3 ag-1 | CHO-S GAL4-VP16 luciferase reporter, luminescence | inhibition, % at 3.98 µM | 2,300 tested, 29% active | AID 624379;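 active = mean inhibition above a cutoff equal to the average over all tested compounds plus one standard deviation, cut at about 70% in these data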;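 also: luciferase from a UAS reporter driven by GAL4-VP16 transactivation; 0% = DMSO with VP16-transfected cells and 100% = DMSO with cells lacking VP16; higher means less reporter light so more repression of VP16 activity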
The depositor's hits bear a star. Shown are actives, neighbours in structure and some others; about 1.1% of the full set was active somewhere.

What do the screens show for `Cc1c(C(=O)NCc2ccc3c(c2)OCCO3)sc(=O)n1Cc1ccc(C(=O)N(C)C)cc1`?
MT1-MMP act inh: 2; NR2E3 ag-1: 8; Vif imaging: -5

Results for COC(=O)c1cc(CSc2nc3ccccc3c(=O)n2C)oc1C ?
DAGLB inh: -4; MT1-MMP act inh: -5; NR2E3 ag-1: 87*; HCV core dimer: 0; NR2E3 ag-2: 4; Vif imaging: -12; NR2E3 ag confirm: 83*; GAL4-VP16 luc: 71*

What do the screens show for `CCCc1c(Cc2cccc(F)c2)ncn1Cc1cccc(-c2ccccc2)c1`?
MT1-MMP act inh: -5

How did COCC(=O)N1C[C@H](C)[C@H](OC)CN(C)C(=O)c2cc(NC(=O)Nc3cccc(F)c3)ccc2OC[C@@H]1C do in these assays?
MT1-MMP act inh: 3

How did Cc1ccc(C)c(NC(=S)c2ccc3ccccc3n2)c1 do in these assays?
DAGLB inh: -3; MT1-MMP act inh: 6; NR2E3 ag-1: -89; HCV core dimer: -11; NR2E3 ag-2: -2; Vif imaging: 0

What do the screens show for `CCCCc1ccc(S(=O)(=O)N/N=C(/C)c2ccncc2)cc1`?
DAGLB inh: -2; MT1-MMP act inh: -1; NR2E3 ag-1: 86*; HCV core dimer: -1; NR2E3 ag-2: -1; Vif imaging: -22; NR2E3 ag confirm: 51; GAL4-VP16 luc: 67

How did O=C(CS(=O)CC(=O)N(CC(=O)NC1CCCC1)c1ccc2c(c1)OCCO2)Nc1ccc(F)cc1 (stereo unspecified) do in these assays?
DAGLB inh: 1; MT1-MMP act inh: 6; NR2E3 ag-1: -24; HCV core dimer: -1; NR2E3 ag-2: 2; Vif imaging: inconclusive

What do the screens show for `O=C(COc1ccccc1-c1ccccc1)NN=C1CCCC1`?
DAGLB inh: 0; MT1-MMP act inh: 1; NR2E3 ag-1: 50; HCV core dimer: 1; NR2E3 ag-2: 0; Vif imaging: 21; NR2E3 ag confirm: 4; GAL4-VP16 luc: -7

How did CC(C)CNc1ncnc2c1ncn2[C@H]1CN(Cc2ccncc2)C[C@@H](CO)O1 do in these assays?
MT1-MMP act inh: 0; NR2E3 ag-1: 7; Vif imaging: -1

Results for Cc1csc2c(N3CCN(C(=O)Nc4ccc(OC(F)(F)F)cc4)CC3)ncnc12 ?
DAGLB inh: 0; MT1-MMP act inh: 5; NR2E3 ag-1: 63; HCV core dimer: 11; NR2E3 ag-2: 1; Vif imaging: 28; NR2E3 ag confirm: 90*; GAL4-VP16 luc: 71*

Results for O=C(C(=Cc1ccccc1)CN1CCCCC1)c1ccccc1 ?
DAGLB inh: -1; MT1-MMP act inh: 3; NR2E3 ag-1: 93*; Vif imaging: 30; NR2E3 ag confirm: 101*; GAL4-VP16 luc: 47

What do the screens show for `c1csc(CNc2ccc3c(c2)OCCO3)c1`?
DAGLB inh: 1; MT1-MMP act inh: -3; NR2E3 ag-1: 58; HCV core dimer: 0; NR2E3 ag-2: 1; NR2E3 ag confirm: 48; GAL4-VP16 luc: 3

Results for COc1ccc(NC(=O)c2ccccc2)cc1NS(=O)(=O)c1ccc(F)cc1 ?
DAGLB inh: -1; MT1-MMP act inh: 4; NR2E3 ag-1: -22; HCV core dimer: -6; NR2E3 ag-2: 3; Vif imaging: 16

Results for CCN(CC)S(=O)(=O)c1ccc(S(=O)(=O)Nc2c(C)nn(C)c2C)cc1 ?
DAGLB inh: 2; MT1-MMP act inh: -2; NR2E3 ag-1: 53; HCV core dimer: -1; NR2E3 ag-2: 1; Vif imaging: -18; NR2E3 ag confirm: 43; GAL4-VP16 luc: 53
